Measured values published in the array DNA melting data of Ke et al. (doi:10.1101/2024.01.08.574731).

How the values were obtained:
[1] = folding enthalpy; higher = less favourable; fluorescence melt of hairpins on a sequencing array, two-state fit; conditions: sodium 0.088 M
Procedure, shortened: (§1)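 Folding enthalpy and melting temperature come from bootstrapped two-state fits to Cy3 fluorescence of library hairpins carrying annealed Cy3 and quencher oligos on a sequenced MiSeq flow cell. Imaging was done in 50 mM Na-HEPES pH 8.0, 25 mM NaCl, stepping by 2.5 °C up to 60 °C, and signals were normalised to pre-quench Cy3 and to control constructs. Results of four replicates were combined by inverse variance, and fitted temperatures were raised by 9.35 °C to match UV melts.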

[2] = melting temperature; fluorescence melt of hairpins on a sequencing array, two-state fit, raised by 9.35 °C to match UV melts; conditions: sodium 0.088 M
Procedure, shortened: as §1

Sequence: GATCACCGACGTGATC ((((((....))))))
- folding enthalpy [1]: -32.5 kcal/mol
- Tm [2]: 54.5 °C

Sequence: GATCACCGAGTGATC ((((((...))))))
- folding enthalpy [1]: -34.9 kcal/mol
- Tm [2]: 55.4 °C

Sequence: GATCACCGCGGTGATC ((((((....))))))
- folding enthalpy [1]: -44.1 kcal/mol
- Tm [2]: 67.2 °C

Sequence: GATCACCGCTGTGATC ((((((....))))))
- folding enthalpy [1]: -36.3 kcal/mol
- Tm [2]: 57 °C

Sequence: GATCACCGTTGTGATC ((((((....))))))
- folding enthalpy [1]: -39.8 kcal/mol
- Tm [2]: 55.4 °C

Sequence: GATCACCTATGTGATC ((((((....))))))
- folding enthalpy [1]: -40.1 kcal/mol
- Tm [2]: 57.1 °C

Sequence: GATCACGAAAGTGCAATC ((((((....)))..)))
- folding enthalpy [1]: -10 kcal/mol
- Tm [2]: 28.1 °C

Sequence: GATCACGAAAGTGCGATC ((((((....)))..)))
- folding enthalpy [1]: -16.3 kcal/mol
- Tm [2]: 29.5 °C

Sequence: GATCACGAAAGTGTGATC ((((((....)))..)))
- folding enthalpy [1]: -27 kcal/mol
- Tm [2]: 47.9 °C

Sequence: GATCACGAGAGTGATC ((((((....))))))
- folding enthalpy [1]: -28.4 kcal/mol
- Tm [2]: 67.8 °C

Sequence: GATCACGAGGGTGATC ((((((....))))))
- folding enthalpy [1]: -38.1 kcal/mol
- Tm [2]: 54.6 °C

Sequence: GATCACGCCTGTGATC ((((((....))))))
- folding enthalpy [1]: -49.5 kcal/mol
- Tm [2]: 59.4 °C

Sequence: GATCACGCGCGTGATC ((((((....))))))
- folding enthalpy [1]: -62 kcal/mol
- Tm [2]: 62.7 °C

Sequence: GATCACGGGAGTGATC ((((((....))))))
- folding enthalpy [1]: -37.6 kcal/mol
- Tm [2]: 68.5 °C

Sequence: GATCACGGTGTGATC ((((((...))))))
- folding enthalpy [1]: -30.5 kcal/mol
- Tm [2]: 61.3 °C

Sequence: GATCACGGTTGTGATC ((((((....))))))
- folding enthalpy [1]: -31.2 kcal/mol
- Tm [2]: 61 °C

Sequence: GATCACGTAGGTGATC ((((((....))))))
- folding enthalpy [1]: -39 kcal/mol
- Tm [2]: 63.9 °C

Sequence: GATCACGTATGTGATC ((((((....))))))
- folding enthalpy [1]: -38.5 kcal/mol
- Tm [2]: 68.2 °C

Sequence: GATCACGTCGTGATC ((((((...))))))
- folding enthalpy [1]: -40.5 kcal/mol
- Tm [2]: 61.1 °C

Sequence: GATCACGTGGTGATC ((((((...))))))
- folding enthalpy [1]: -46.3 kcal/mol
- Tm [2]: 56.5 °C

Sequence: GATCACGTTGGTGATC ((((((....))))))
- folding enthalpy [1]: -37 kcal/mol
- Tm [2]: 58.2 °C

Sequence: GATCACGTTGTGATC ((((((...))))))
- folding enthalpy [1]: -38.1 kcal/mol
- Tm [2]: 60.1 °C

Sequence: GATCACTAAAGTGATC ((((((....))))))
- folding enthalpy [1]: -38.6 kcal/mol
- Tm [2]: 54.5 °C

Sequence: GATCACTACGTGATC ((((((...))))))
- folding enthalpy [1]: -39.7 kcal/mol
- Tm [2]: 61.7 °C

Sequence: GATCACTAGGGTGATC ((((((....))))))
- folding enthalpy [1]: -41.7 kcal/mol
- Tm [2]: 57.3 °C

Sequence: GATCACTATGGTGATC ((((((....))))))
- folding enthalpy [1]: -41.5 kcal/mol
- Tm [2]: 59 °C

Sequence: GATCACTATTGTGATC ((((((....))))))
- folding enthalpy [1]: -37.8 kcal/mol
- Tm [2]: 58.3 °C

Sequence: GATCACTCCGGTGATC ((((((....))))))
- folding enthalpy [1]: -37.8 kcal/mol
- Tm [2]: 56.9 °C

Sequence: GATCACTCGAGTGATC ((((((....))))))
- folding enthalpy [1]: -39.9 kcal/mol
- Tm [2]: 59.4 °C

Sequence: GATCACTCGGGTGATC ((((((....))))))
- folding enthalpy [1]: -37.4 kcal/mol
- Tm [2]: 57.6 °C

Sequence: GATCACTCGGTGATC ((((((...))))))
- folding enthalpy [1]: -37.8 kcal/mol
- Tm [2]: 58.9 °C

Sequence: GATCACTGCTGTGATC ((((((....))))))
- folding enthalpy [1]: -38.2 kcal/mol
- Tm [2]: 57.1 °C

Sequence: GATCACTGGCGTGATC ((((((....))))))
- folding enthalpy [1]: -41.4 kcal/mol
- Tm [2]: 55.2 °C

Sequence: GATCACTTAAGTGATC ((((((....))))))
- folding enthalpy [1]: -38 kcal/mol
- Tm [2]: 59.3 °C

Sequence: GATCACTTCGTGATC ((((((...))))))
- folding enthalpy [1]: -46.6 kcal/mol
- Tm [2]: 58.9 °C

Sequence: GATCACTTCTGTGATC ((((((....))))))
- folding enthalpy [1]: -38.4 kcal/mol
- Tm [2]: 58.9 °C

Sequence: GATCAGAAAACTGATC ((((((....))))))
- folding enthalpy [1]: -29.2 kcal/mol
- Tm [2]: 43.6 °C

Sequence: GATCAGAACACTGATC ((((((....))))))
- folding enthalpy [1]: -32.1 kcal/mol
- Tm [2]: 48.5 °C

Sequence: GATCAGAACGCTGATC ((((((....))))))
- folding enthalpy [1]: -29.5 kcal/mol
- Tm [2]: 47.3 °C

Sequence: GATCAGAAGCCTGATC ((((((....))))))
- folding enthalpy [1]: -31.7 kcal/mol
- Tm [2]: 47.1 °C

Sequence: GATCAGAATACTGATC ((((((....))))))
- folding enthalpy [1]: -39.2 kcal/mol
- Tm [2]: 47.4 °C

Sequence: GATCAGAATTCTGATC ((((((....))))))
- folding enthalpy [1]: -43.5 kcal/mol
- Tm [2]: 50.4 °C

Sequence: GATCAGACAACTGATC ((((((....))))))
- folding enthalpy [1]: -32.3 kcal/mol
- Tm [2]: 45.9 °C

Sequence: GATCAGACACCTGATC ((((((....))))))
- folding enthalpy [1]: -34.1 kcal/mol
- Tm [2]: 47.1 °C

Sequence: GATCAGACGACTGATC ((((((....))))))
- folding enthalpy [1]: -39.2 kcal/mol
- Tm [2]: 47.5 °C

Sequence: GATCAGACTACTGATC ((((((....))))))
- folding enthalpy [1]: -33 kcal/mol
- Tm [2]: 49.1 °C

Sequence: GATCAGAGAGCTGATC ((((((....))))))
- folding enthalpy [1]: -31 kcal/mol
- Tm [2]: 46.2 °C

Sequence: GATCAGAGCACTGATC ((((((....))))))
- folding enthalpy [1]: -36.5 kcal/mol
- Tm [2]: 49.3 °C
